Legend:
Mus musculus [1] = test: Anti-inflammatory activity against croton oil induced ear edema Swiss mouse model assessed as edema inhibition at 0.625 mg per ear, TOP measured after 6 hrs relative to control; type: functional
Procedure, shortened: (§1)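 Male Swiss mice (20–30 g), n=7/group. Croton oil (200 µg/ear in 70% acetone) applied to the inner left ear, with vehicle alone on the right ear. Treatments in 20 µL 70% acetone were then applied topically to the left ear at 0.625 or 1.25 mg/ear, or 1 mg/ear for the reference drug. After 6 h, 6.0 mm ear disks were weighed and % edema inhibition calculated.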

Mus musculus [2] = test: Anti-inflammatory activity against croton oil induced ear edema Swiss mouse model assessed as edema inhibition at 1.25 mg per ear, TOP measured after 6 hrs relative to control; type: functional; procedure, shortened: as §1
Mus musculus [3] = test: Anti-inflammatory activity against croton oil induced ear edema Swiss mouse model assessed as edema inhibition at 1.00 mg per ear, TOP measured after 6 hrs relative to control; type: functional; procedure, shortened: as §1
[4] = biological target: T1, Prostaglandin G/H synthase 1 (Ovis aries) (UniProt P05979); test: Inhibition of ovine COX-1 at 1.95 uM by microplate reader analysis relative to control
T1 sequence (whole entry): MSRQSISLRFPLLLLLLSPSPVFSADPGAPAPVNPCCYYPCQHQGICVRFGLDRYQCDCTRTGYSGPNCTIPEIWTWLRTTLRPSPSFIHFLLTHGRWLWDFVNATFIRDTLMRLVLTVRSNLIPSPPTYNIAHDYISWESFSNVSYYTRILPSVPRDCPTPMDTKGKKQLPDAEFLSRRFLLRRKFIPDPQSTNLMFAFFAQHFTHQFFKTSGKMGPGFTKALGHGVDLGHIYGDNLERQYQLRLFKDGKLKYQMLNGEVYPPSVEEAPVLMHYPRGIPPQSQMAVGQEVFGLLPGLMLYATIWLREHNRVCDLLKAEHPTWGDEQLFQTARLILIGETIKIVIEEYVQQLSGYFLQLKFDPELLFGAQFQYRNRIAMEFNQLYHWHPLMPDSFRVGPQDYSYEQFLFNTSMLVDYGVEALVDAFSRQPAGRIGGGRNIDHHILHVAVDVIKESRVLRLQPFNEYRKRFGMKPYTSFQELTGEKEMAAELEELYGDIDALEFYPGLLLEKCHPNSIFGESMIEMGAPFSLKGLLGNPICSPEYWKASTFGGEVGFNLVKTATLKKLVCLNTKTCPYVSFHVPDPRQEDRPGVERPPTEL
Procedure, shortened: (§2)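 Kit-based cyclooxygenase inhibitor screen using human recombinant COX-2 or ovine COX-1, run per the manufacturer's procedure. Compound was tested at 1.95 and 31.25 µM. Absorbance was read at 405 nm. % inhibition was derived from %B/B0 on a standard curve.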

[5] = biological target: T2, Prostaglandin G/H synthase 2 (Homo sapiens) (UniProt P35354); test: Inhibition of human recombinant COX-2 at 31.25 uM by microplate reader analysis relative to control; procedure, shortened: as §2
T2 sequence (whole entry): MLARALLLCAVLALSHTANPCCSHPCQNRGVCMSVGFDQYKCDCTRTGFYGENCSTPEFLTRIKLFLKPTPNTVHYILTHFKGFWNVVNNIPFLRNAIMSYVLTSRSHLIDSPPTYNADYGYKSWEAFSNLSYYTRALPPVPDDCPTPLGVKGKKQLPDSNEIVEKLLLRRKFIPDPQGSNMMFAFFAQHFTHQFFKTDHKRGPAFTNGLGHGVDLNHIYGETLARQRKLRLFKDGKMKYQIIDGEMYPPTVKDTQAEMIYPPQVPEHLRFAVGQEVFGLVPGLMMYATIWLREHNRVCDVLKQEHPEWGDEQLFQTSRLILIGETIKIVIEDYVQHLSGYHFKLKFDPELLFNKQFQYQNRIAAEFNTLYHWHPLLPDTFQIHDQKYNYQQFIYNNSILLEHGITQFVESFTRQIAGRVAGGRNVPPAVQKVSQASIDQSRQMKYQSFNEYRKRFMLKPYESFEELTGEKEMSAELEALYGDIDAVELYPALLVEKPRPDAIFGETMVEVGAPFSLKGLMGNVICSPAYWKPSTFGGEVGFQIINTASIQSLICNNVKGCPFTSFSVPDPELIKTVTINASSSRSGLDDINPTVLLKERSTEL

[6] = biological target: T2, Prostaglandin G/H synthase 2 (Homo sapiens); test: Inhibition of human recombinant COX-2 at 1.95 uM by microplate reader analysis relative to control; procedure, shortened: as §2
[7] = biological target: T1, Prostaglandin G/H synthase 1 (Ovis aries); test: Inhibition of ovine COX-1 at 31.25 uM by microplate reader analysis relative to control; procedure, shortened: as §2
[8] = Cytotoxicity against mouse L929 cells assessed as reduction in cell viability incubated for 72 hrs by MTT assay; type: toxicity, cell-based
Procedure, shortened: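 Fibroblasts (CCL-1) were seeded at 2.5 × 10^5 cells/mL in DMEM + 10% FBS and grown 24 h at 37 °C, 5% CO2 to confluence. They were exposed to 100–1000 µM compound for 72 h, then given MTT (2 mg/mL) for 4 h. Formazan was dissolved in DMSO and read at 492 nm. Viability relative to control gave CC50.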

O=C(O)c1cc2c(-c3ccc([N+](=O)[O-])cc3)n[nH]c(=O)c2[nH]c1=O
inhibition (INH) (Mus musculus [1]): 63.2%
inhibition (INH) (Mus musculus [2]): 56.2%

O=C(O)c1cc2c(-c3ccc(Cl)cc3)n[nH]c(=O)c2[nH]c1=O
inhibition (INH) (Mus musculus [1]): 65.9%
inhibition (INH) (Mus musculus [2]): 75.2%

CCOC(=O)c1cc2c(-c3ccc([N+](=O)[O-])cc3)n[nH]c(=O)c2[nH]c1=O
inhibition (INH) (Mus musculus [1]): 64.2%

N#Cc1cc2c(-c3ccc(Cl)cc3)n[nH]c(=O)c2[nH]c1=O
inhibition (INH) (Mus musculus [1]): 49%
inhibition (INH) (Mus musculus [2]): 50.4%

N#Cc1cc2c(-c3ccc([N+](=O)[O-])cc3)nn(-c3ccccc3)c(=O)c2[nH]c1=O
inhibition (INH) (Mus musculus [2]): 78.5%

COc1ccc2c(c1)c(CC(=O)O)c(C)n2C(=O)c1ccc(Cl)cc1 [INDOMETHACIN]
inhibition (INH) (Mus musculus [3]): 98.2%

N#Cc1cc2c(-c3ccc(Cl)cc3)nn(-c3ccccc3)c(=O)c2[nH]c1=O
inhibition [4]: 22.1%
inhibition (INH) (Mus musculus [1]): 62.8%
inhibition [5]: 40.3%
inhibition [6]: 20.2%
inhibition [7]: 30.6%
IC50 at 72 h [8]: 249 µM
inhibition (INH) (Mus musculus [2]): 81.8%

Source: ChEMBL document CHEMBL5335836, “Discovery of a new pyrido[2,3-d]pyridazine-2,8-dione derivative as a potential anti-inflammatory agent through COX-1/COX-2 dual inhibition” (RSC Med Chem, 2024)
